# KCNK3 inh: human KCNK3 channel inhibition, primary screen; O14649; CHO-KCNK3 thallium flux, FluxOR fluorescence; hits give low values; B-score at 10 µM; 0.84% of 340,000 active;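 active means B-score under library mean minus 4 SD, starting fluorescence ratio at most library mean plus 5 SD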;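 further: more negative B-score means stronger inhibition of thallium flux through KCNK3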
# hERG protect: shields human hERG channel from block by proarrhythmic agents | Q12809 | CHO-hERG, FluxOR thallium flux, dofetilide IC70 present | activation (rescue from dofetilide block), less the hit threshold, % at 10 µM | 0.51% of 310,000 active | AID 1511;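 active means activation above the mean of controls blocked by dofetilide plus 5 SD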;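 further: thallium influx through hERG after potassium depolarization seen as dye fluorescence rise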
# Target sequence (Q12809 whole entry, looked up): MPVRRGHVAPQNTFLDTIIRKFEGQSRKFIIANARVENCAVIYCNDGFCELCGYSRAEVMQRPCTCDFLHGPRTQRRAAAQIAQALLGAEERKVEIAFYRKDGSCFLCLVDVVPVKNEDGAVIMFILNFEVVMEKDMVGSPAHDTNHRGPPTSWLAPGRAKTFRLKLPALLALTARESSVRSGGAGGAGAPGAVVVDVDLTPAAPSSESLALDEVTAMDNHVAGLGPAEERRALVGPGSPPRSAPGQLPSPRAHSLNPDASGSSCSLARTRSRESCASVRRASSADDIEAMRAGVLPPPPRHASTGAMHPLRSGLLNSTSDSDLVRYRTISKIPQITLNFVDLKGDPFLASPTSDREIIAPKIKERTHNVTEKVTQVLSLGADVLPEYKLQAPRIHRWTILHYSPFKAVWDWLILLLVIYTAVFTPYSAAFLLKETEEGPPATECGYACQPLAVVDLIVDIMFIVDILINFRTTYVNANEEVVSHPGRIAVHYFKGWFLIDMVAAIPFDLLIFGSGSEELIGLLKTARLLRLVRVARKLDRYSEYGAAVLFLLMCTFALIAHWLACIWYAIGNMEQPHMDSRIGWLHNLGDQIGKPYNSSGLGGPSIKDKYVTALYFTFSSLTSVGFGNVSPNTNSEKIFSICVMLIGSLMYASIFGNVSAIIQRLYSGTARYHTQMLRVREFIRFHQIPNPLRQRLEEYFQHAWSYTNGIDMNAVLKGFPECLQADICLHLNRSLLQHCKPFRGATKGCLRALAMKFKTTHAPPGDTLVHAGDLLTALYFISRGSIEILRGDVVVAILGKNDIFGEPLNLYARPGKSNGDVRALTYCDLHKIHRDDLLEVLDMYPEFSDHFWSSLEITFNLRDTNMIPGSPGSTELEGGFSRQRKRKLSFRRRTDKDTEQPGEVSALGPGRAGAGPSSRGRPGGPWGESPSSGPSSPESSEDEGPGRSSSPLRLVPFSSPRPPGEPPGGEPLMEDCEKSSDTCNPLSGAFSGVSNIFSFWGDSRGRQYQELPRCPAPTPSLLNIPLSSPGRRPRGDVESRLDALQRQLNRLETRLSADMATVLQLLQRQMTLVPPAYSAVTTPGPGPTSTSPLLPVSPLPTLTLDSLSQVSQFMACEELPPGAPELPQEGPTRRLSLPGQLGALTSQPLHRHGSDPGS
# KCNQ1 pot: human KCNQ1 channel potentiation or activation. AID 2648. 0.35% of 310,000 active. CHO-K1 KCNQ1, thallium flux FluxOR fluorescence; hits give high values. B-score at 10 µM;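 active means fluorescence ratio B-score, a plate-corrected score, at least three library SD, with initial intensity B-score within 5 SD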
#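 Assay system: CHO-K1 cells stably expressing KCNQ1. Medium: assay buffer for compound exposure, DMSO matched across wells. Timing: 37 °C overnight plating, 90-min dark dye load, 20-min compound pretreatment. Signal: kinetic FluxOR fluorescence, 10 s baseline plus 110 s post-stimulus.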
# KCNK9 inh: blocks the human KCNK9 two-pore domain potassium channel; HEK293 KCNK9, FluxOR thallium flux fluorescence; hits give low values; B-score at 10 µM; 1.2% of 310,000 active;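 active means ratio B-score over 3 SD below the library mean, with starting fluorescence within 5 SD of its mean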;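 further: negative B-score means less thallium flux so channel inhibition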
# KCNQ1 block: human KCNQ1 channel inhibition; P51787; CHO-K1 KCNQ1, FluxOR thallium flux fluorescence; hits give high values; B-score at 10 µM; 1.3% of 310,000 active; AID 2642;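 active means compounds whose thallium flux B-score, printed positive for inhibition, exceeds three library SD while starting fluorescence stays within three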;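 further: channel opened by potassium depolarization with thallium stimulus after 20 min compound exposure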
# Kir21 inh: inhibitors of mouse Kir2.1 inward-rectifier potassium channel. P35561. HEK293-Kir2.1, FluxOR thallium flux fluorescence; hits give low values. B-score at 10 µM. 0.85% of 310,000 active. AID 1672;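 active means fluorescence ratio B-score at or below minus 3 SD of library scores, with starting-brightness B-score within 2 SD, cut at about -4.2 in these data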;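 further: channel flux triggered by added potassium and thallium sulfate stimulus; B-score of peak minus minimum fluorescence over baseline after thallium stimulus; more negative B-score means stronger Kir2.1 block with less thallium influx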
# Numbers stand for hits; i = inactive; nt = no result shown. This is a sample that favours compounds with a hit; in the whole collection about 3.7% have one here.
SMILES,KCNK3 inh,hERG protect,KCNQ1 pot,KCNK9 inh,KCNQ1 block,Kir21 inh
COC(=O)c1sccc1NC(=O)c1c(C)c(-c2cccc(Cl)c2)nc2ccccc12,i,i,i,i,i,i
N#C/C(=C\c1ccccc1)C(=O)N1CCN(c2ccccc2F)CC1,i,i,i,i,i,-5.14
COc1ccc(OC)c(NC(=O)CCNC(=O)c2ccco2)c1,i,i,i,i,i,i
Cc1ccc(NC(=O)c2ccc3c(c2)OCCO3)cc1S(=O)(=O)Nc1cccc(Cl)c1,i,i,i,i,6,i
CCCN(CCC)Cc1c(C(=O)N/N=C/C(C)=C\c2ccco2)nnn1-c1nonc1N,i,i,16,i,i,i
CCN(CC)CCN1c2ccccc2Sc2ccc3ccccc3c21,i,i,i,i,i,i
CC(=O)NS(=O)(=O)c1ccc2sc(C)nc2c1,i,i,i,i,i,i
COc1cc(Cl)c(C)cc1NC(=O)CSc1ccc(C)cc1,i,i,i,i,i,i
O/N=C/c1cc(Cl)ccc1OCc1cccc2ccccc12,nt,i,i,-11,7,i
CCOc1ccc(CN(C(=O)c2oc3cc(C)ccc3c2C)C2CCS(=O)(=O)C2)cc1 (centres undefined),i,i,i,-6.7,i,i
COc1ccc(CSC(=N)N)cc1[N+](=O)[O-],i,i,i,i,i,i
O=C(CNCC1CCCCC1)Nc1ccc(OC(F)(F)F)cc1,i,i,20,i,i,i
COC(=O)CNC(=O)COC(=O)/C=C/c1ccccc1[N+](=O)[O-],i,i,i,i,i,i
COC(=O)c1cc(=O)n(Cc2ccco2)c(=Nc2ccc(F)c(Cl)c2)s1,i,i,i,i,7,i
O=[N+]([O-])c1ccc(N(c2ccccc2)c2ccccc2)cc1,i,i,i,i,9,i
O=C(NCc1cn(-c2ccccc2)nc1-c1ccccc1)c1cc([N+](=O)[O-])cc([N+](=O)[O-])c1,i,i,i,i,i,i
COc1ccc(-c2noc(CCCCC(=O)N3CCN(c4cc(C)ccc4C)CC3)n2)cc1,-11,nt,nt,nt,nt,nt
CCOC(=O)c1c(NC(=O)c2ccco2)sc2c1CCCCC2,i,i,i,i,i,i
CCOC(=O)c1c(NS(C)(=O)=O)sc2c1CCC(C)C2 (centres undefined),i,i,8,i,i,i
CCOC(=O)c1sc(NC(=O)c2cc(-c3ccccc3C)nc3ccccc23)c(C#N)c1C,i,i,i,i,10,i
COc1ccc(C(=O)NCCc2nnc(SCc3nc4ccccc4c(=O)[nH]3)n2C)cc1,i,i,i,i,i,i
O=C(c1ccccc1)c1ccccc1N/C=C/c1nnnn1-c1ccccc1,i,i,i,i,i,i
Nc1nn(-c2ccccc2)c(N)c1N=Nc1ccccc1F,i,i,i,i,i,i
CCOC(=O)c1c(NC(=O)CN2CCN(C(=O)c3ccco3)CC2)sc2c1CCCC2,i,29.5,14,i,i,i
Cc1ccc(CNCCCSc2nc(C)cc(C)n2)cc1,i,i,i,i,i,-4.9
SMILES,KCNK3 inh,hERG protect,KCNQ1 pot,KCNK9 inh,KCNQ1 block,Kir21 inh
COc1ccc(C2CC(=O)Oc3c(C(CCN4CCCCC4)c4ccc(N(C)C)cc4)c(OC)cc(OC)c32)cc1 (centres undefined),i,i,i,i,i,i
O=C(NC(CO)(CO)CO)[C@@H]1CCCN1S(=O)(=O)c1cccc2cccnc12,i,nt,nt,nt,nt,nt
CC1CCCN(c2ccc(C(=O)Nc3cccnc3)cc2[N+](=O)[O-])C1 (centres undefined),i,i,i,i,i,i
O=C(COC(=O)c1ccc2ncsc2c1)Nc1ccccc1Cl,i,nt,nt,nt,nt,nt
CC(C)c1nnc(NC(=O)CCS(=O)(=O)c2ccccc2)s1,i,i,i,i,i,i
CCn1c(=O)c(C(=O)NCCCc2ccccc2)c(O)c2ccccc21,i,i,i,i,6,i
COc1ccc(C=C2c3ccccc3C(=O)c3ccccc32)c(OC)c1,i,i,i,-8.7,i,i
Cc1c(CCOC(=O)CC23CC4CC(CC(C4)C2)C3)sc[n+]1Cc1ccccc1,i,i,i,i,7,i
CC(OC(=O)Cc1coc2ccc3ccccc3c12)C(=O)Nc1ncc(Cl)cc1Cl (centres undefined),i,i,i,i,i,-5.6
O=C1Nc2cc(C(=O)NCCCN3CCOCC3)ccc2S/C1=C/c1cccc(Cl)c1,i,i,i,i,i,i
COc1ccc(S(=O)(=O)Nc2ccccc2C(=O)N2CCOCC2)cc1Br,i,i,i,i,i,i
CCCCN(C(=O)CNC(=O)c1ccco1)C(C(=O)NC1CCCCC1)c1cccnc1 (centres undefined),i,i,i,i,i,i
COc1ccccc1C(=O)NNC(=S)NC(=O)c1cccs1,i,i,10,i,i,i
Cn1cc(/C=C2\SC(=S)N(NC(=O)c3cccc(Cl)c3)C2=O)c2ccccc21,i,nt,nt,nt,nt,nt
O=C([C@H](Cc1ccccc1)N1C(=O)c2ccccc2C1=O)N1CCOCC1,i,i,i,i,i,i
Cc1ccc(SC(CC(=O)c2ccc(F)cc2)C(=O)O)cc1 (centres undefined),i,i,i,i,i,i
CN(Cc1ccccc1)C1=CC(=[N+]2CCCC2)CC(C)(C)C1,i,i,i,i,10,i
CCCCOc1ccccc1NC(=O)Cn1c(-c2nonc2N)nc2ccccc21,-8.8,i,i,i,i,i
CC1=NNC(=O)C1Cc1ccc(F)cc1 (centres undefined),i,i,i,i,i,i
CCCn1c2ccccc2c2cnn(CC(=O)NCCCN3CCN(c4ccccc4)CC3)c(=O)c21,i,i,i,i,i,-4.6
O=C(NN1C(=O)/C(=C/c2ccc(O)c([N+](=O)[O-])c2)SC1=S)c1ccccc1Cl,i,i,i,i,7,i
O=C(Nc1ccc(Cl)c(Cl)c1)C1=Cc2ccccc2OC1,i,i,i,i,7,i
COc1ccc(NC(=O)CC2SC(N3CCOCC3)=NC2=O)cc1OC (centres undefined),i,nt,nt,nt,nt,nt
CCOC(=O)/C=C/C(=O)Nc1cccc([N+](=O)[O-])c1,i,i,i,i,i,-6.22
Cc1ccc(S(=O)(=O)c2c(N)n(Cc3ccco3)c3nc4ccccc4nc23)cc1C,i,i,i,i,14,i
